Results: ChEMBL document CHEMBL4513216, “Probing the Open Global Health Chemical Diversity Library for Multistage-Active Starting Points for Next-Generation Antimalarials” (ACS Infect Dis, 2020)

assay: Toxicity liver stage against HepG2, at 10uM; assay type: cell-based; design: test concentration 10 uM, cell line HepG2-A16-CD81EGFP; details: human, HepG2-A16-CD81EGFP cells; read-out: INHIBITION
In short: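 Uninfected HepG2-A16-CD81EGFP cells, 3 × 10^3 per well, 1536-well, plated on prespotted compound at 10 μM final, parasite-free screening media added to match infected plates; puromycin 10 μM positive, DMSO 0.5% negative; run in parallel with 48 h PbLuc assay at 37 °C, 5% CO2; viability by CellTiter-Glo luminescence, normalized to controls.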

| Structure (SMILES) | cytotoxicity at 10 µM [%] |
| --- | --- |
| Fc1ccc(CN2CCOC[C@H](Oc3cccnc3)C2)cc1 | 7.35 |
| COCC(=O)N1CCN(C(C)=O)C[C@@H]1C(=O)OC | 2.43 |
| CCCNC(=O)C1CCCN(c2ccc3nncn3n2)C1 (stereo not given) | 10.7 |
| O=C(O)CCn1ccc(=O)c2cc(F)ccc21 | 1.09 |
| CCCNC(=O)CSc1nnc2[nH]c(=O)c3c(n12)CCCC3 | -83.3 |
| CCOc1ccc(S(=O)(=O)NCCCc2ccc(N(C)C)cc2)cc1C | 0.279 |
| O=C(NCC(O)c1ccsc1)Nc1cccs1 (stereo not given) | -8.29 |
| O=C(Nc1cccc(OC(F)F)c1)C1CN(S(=O)(=O)C2CC2)C1 | 0.696 |
| O=S(=O)(NCCC(O)c1cccs1)c1c(F)cccc1F (stereo not given) | -0.00815 |
| O=C(Nc1nc2c(s1)CN(S(=O)(=O)C1CC1)CC2)C1CC1 | -0.849 |
| CN(C)C(=O)c1ccc2ccc(N3CCN(CC4CC4)CC3)n2c1 | 4.14 |
| COc1ccc(C(=O)N2CCO[C@H]3[C@@H](OCC4CC4)CC[C@@H]32)cc1F | 19.1 |
| CCN1C(=O)CC(c2cccnc2)C12CCN(c1ncc(F)cn1)CC2 (stereo not given) | -8.59 |
| CCOC1CC2(CCN(c3cnccn3)CC2)c2ccccc21 (stereo not given) | 5.54 |
| CCOCc1cncc2c1CCN(S(=O)(=O)c1cccc(C)c1)C2 | 13.6 |
| O=S(=O)(C1CC1)N1CCc2ncnc(-c3ccc(F)cc3)c2CC1 | -66.5 |
| Cc1ccc(C(=O)N2C[C@@H]3CN(S(C)(=O)=O)CCO[C@@H]3C2)o1 | -2.42 |
| Cc1nc(N2CCOCC2)nc2c1CCN(c1nccs1)CC2 | 7.37 |
| Cc1ccc(N2CC[C@@H]3O[C@@H](c4ccncn4)C[C@H]3C2)nn1 | 10.8 |
| CCN1CCC2(CC1)CN(C(C)=O)c1ccc(C)cc12 | 3.98 |
| CN(C)C(=O)c1cc2c(nc1NCC1CC1)CCN(CC1CC1)CC2 | 7.54 |
| O=C(COc1coc(CN2CCCCC2)cc1=O)c1ccc(Cl)cc1 | 3.13 |

| Structure (SMILES) | cytotoxicity at 10 µM [%] |
| --- | --- |
| Cc1nc2c(N3CCN(Cc4ccccc4)CC3)nc(N)nc2n1C | 5.61 |
| CCN(Cc1c(C)nn(CC)c1C)S(=O)(=O)c1cnn(C)c1C | 9.65 |
| CC(C)n1cc(N2CC(C(=O)N3CCc4ccccc4C3)CC2=O)cn1 (stereo not given) | -153 |
| COc1ccccc1CN1CCC(c2nccc(C)n2)C1 (stereo not given) | 3.44 |
| CC(=O)N1CCC(C)(c2cc(C(=O)NCC(C)(C)C)nc(C)n2)CC1 | 6.93 |
| CC(C)c1nccn1-c1nccnc1C1CCCN1Cc1cccnc1 (stereo not given) | 7.77 |
| Cc1cc(N2CCOC(C)(C(=O)N(C)C)C2)ncn1 (stereo not given) | -0.277 |
| COc1ccc(CN2CC[C@H](NC(C)=O)[C@@H](O)CC2)c(F)c1 | -11.1 |
| CC(=O)N1CCCC1c1cccc(Cc2ccccc2Cl)n1 (stereo not given) | 1.58 |
| CC(C)n1ccnc1CN1CCOC(C)(C(=O)N2CCOCC2)C1 (stereo not given) | -8.58 |
| Oc1nc(N2CCOCC2)nc2c1CCN(Cc1ccc(F)cc1)CC2 | -4.14 |
| O=C(N[C@@H]1CCC[C@@H](n2ccnc2)[C@@H]1O)c1ccc2c(c1)CCCC2 | -11.3 |
| CS(=O)(=O)N1Cc2ccccc2CC2(CCN(Cc3ccncc3)C2)C1 (stereo not given) | 4.59 |
| O=c1c2ccccc2nc2n1C(CSc1cccc(C(F)(F)F)c1)CN2 (stereo not given) | 12.9 |
| CCc1ccc2c(c1)C(CCNC(=O)Cc1cccc(F)c1)C(=O)N2 (stereo not given) | -49.1 |
| COc1ccccc1/C=C/CNCC1CCc2nncn2C1 (stereo not given) | 3.91 |
| O=C(NCC1CCS(=O)(=O)C1)N(Cc1ccco1)C1CC1 (stereo not given) | -136 |
| CC(C)c1nn(C)c(Cl)c1CNCCn1cccn1 | -9.11 |
| COCCN(Cc1ccccn1)C(=O)Nc1cccnc1N1CCCC1 | 4.03 |
| CCC(O)CN(c1ccccc1)S(=O)(=O)c1cnc(C)s1 (stereo not given) | -45.6 |
| Cc1noc(C2CCN(Cn3cc(Cl)cn3)CC2)n1 | -11.1 |
| Cc1nc(CN2CCCc3cc(OC(F)(F)F)ccc32)oc1C | 0.889 |

| Structure (SMILES) | cytotoxicity at 10 µM [%] |
| --- | --- |
| COc1ccc(OC)c(CCNC(=O)CCC2CCCO2)c1 (stereo not given) | 2.34 |
| Cc1ccc(C2CCCN2S(=O)(=O)N(C)Cc2cnccn2)o1 (stereo not given) | 0.78 |
| CCC(=O)N(CC)C(c1cccnc1)c1ccc2c(c1)CCO2 (stereo not given) | 2.94 |
| O=C(CN1CCCC1COc1ccccc1)NCc1ccccn1 (stereo not given) | -0.764 |
| CCC1(CNC(=O)NC(c2nnc3n2CCC3)C(C)C)CCC1 (stereo not given) | 0.864 |
| Cc1cc(F)ccc1-n1cc(O)c(C(N)=O)n1 | -9.55 |
| COc1ccc(N(C(=O)c2ccc(C)nc2)C(C)C)cc1F | -3.17 |
| CCC(CC)n1ncc(C(=O)NS(=O)(=O)c2ccsc2)c1C | -3.01 |
| CC(C)c1ncc(Cl)c(C(=O)N2CCN3CCCCC3C2)n1 (stereo not given) | 4.77 |
| O=S(=O)(NCc1ccc(S(=O)(=O)N2CCCC2)s1)c1ccc(Cl)cc1 | -44 |
| CC(C)c1noc(OCc2cccc(S(=O)(=O)N(C)C)c2)n1 | -45.9 |
| CN(CCN1CCOC1=O)CC(=O)Nc1ccc(Cl)c(Cl)c1 | -52.4 |
| CCC(CC)CNCC1(S(C)(=O)=O)CCOCC1 | 0.354 |
| Cc1nccn1-c1ccc(CNC(=O)c2ccc(O)nc2)cn1 | 1.75 |
| Cn1cccc(NC(=O)N2CCC(COCc3ccccc3)C2)c1=O (stereo not given) | 3.67 |
| O=C(NCCc1nnc2n1CCC2)N1CCC2(CCCCC2)C1 | 14.7 |
| COc1c(CNC2CCCc3ccccc32)c(C)nn1C (stereo not given) | -0.808 |
| O=C(c1ccoc1)N1CC[C@@H]2O[C@@H](COCC3CCOCC3)CC[C@@H]21 | -76.2 |
| CC(C)NC(=O)N1CCC2(COCc3cnc(-c4cccnc4)nc32)C1 (stereo not given) | 1.77 |
| COc1cc(-c2cc(=O)[nH]cn2)cc(OC)c1OC | -12.5 |
| Cc1cc(N2CCC3(CCCN(CCO)C3=O)C2)nc(C)c1C#N (stereo not given) | 7.41 |
| CCc1ncc(CN2CCC(CCc3ccccc3)CC2)cn1 | -175 |

| Structure (SMILES) | cytotoxicity at 10 µM [%] |
| --- | --- |
| Cc1nc(CC(=O)N2CCCC2c2nc(-c3ccccc3)no2)cs1 (stereo not given) | 7.01 |
| CCc1oc(C(=O)N(C)Cc2ccncc2)cc1CN(CC)CC | -1.81 |
| CSCCCN1CC[C@@]2(O)CCN(c3ncccn3)C[C@H]2C1 | -4.53 |
| Cc1nn(C)c(C)c1CN(C(=O)c1cc(Cl)c[nH]c1=O)C(C)C | -3.25 |
| COc1cc(C)ccc1OCc1nc(C(=O)N2CCCC2)co1 | -42.5 |
| NCc1cn(CC2CCCN(C(=O)NCCc3ccc(F)cc3)C2)nn1 (stereo not given) | 17.2 |
| CCCN(Cc1ccc(OC)nc1)Cc1ccccc1OC | -5.85 |
| c1ccc(COC2CCN(Cc3cc4n(n3)CCCNC4)CC2)nc1 | 2.59 |
| CCNc1ncc(C(=O)NCc2ccc(F)c(C(F)(F)F)c2)cn1 | -5.96 |
| CCc1ccccc1OC1CN(C(=O)c2ccsc2)C1 | 7.46 |
| c1csc(CN2CCCN(c3ncnc4[nH]ccc34)CC2)c1 | 5.51 |
| Cc1ccc(N2CCN(C(=O)CCc3n[nH]c(C)c3C)CC2=O)cc1 | 4.78 |
| O=C1NCC2(CCCN(C(=O)c3ccc4c(c3)CCCO4)CC2)O1 (stereo not given) | -19.7 |
| CCOCn1cc(NC(=O)C2CCN(S(C)(=O)=O)CC2)cn1 | -10.7 |
| CS(=O)(=O)N1CCC(O)(Cn2c(C3CC3)nc3ccccc3c2=O)CC1 | 3.06 |
| CC(C)(C)OC(=O)N1CCN(C(=O)CCn2cccn2)CC1 | -14.6 |
| CCc1nc(C2CCCN(C(=O)c3ccccc3O)C2)no1 (stereo not given) | -7.39 |
| O=C(NCC(=O)N1CCCC1)c1nn(-c2ccccc2F)cc1O | 6.53 |
| O=C(O)c1cccc(S(=O)(=O)N2CCOc3ccccc32)c1 | -5.92 |
| CCNc1cc2c(nn1)CCN(C(=O)c1ccsc1)C2 | -13.7 |
| CN(C)c1ccc(C(=O)N2CCCC(n3cccn3)C2)cn1 (stereo not given) | -11.5 |
| CN1CCN(c2cc(CNC(=O)Cn3cccn3)ccn2)CC1 | -11.6 |

| Structure (SMILES) | cytotoxicity at 10 µM [%] |
| --- | --- |
| Cc1csc(N2CCCN(C(=O)c3csc(C)n3)CC2)n1 | -3.96 |
| CCc1noc(C(C)N2CCC(O)CC2)n1 (stereo not given) | 0.26 |
| CCn1ccnc1CN1CCOC(Cn2cccn2)C1 (stereo not given) | -14.7 |
| Cc1ccc(NS(=O)(=O)c2cc3c(c(C(=O)O)c2)OCCO3)cc1C | -15.3 |
| c1cnnc(NCC2CN(CCN3CCCCC3)CCO2)c1 (stereo not given) | -11.9 |
| CCn1c(C)cc(C(=O)N2CCCC(n3nc(C)nc3C)C2)c1C (stereo not given) | -11.4 |
| Cc1cccc(-c2nc(CN3CCc4c(ncn4C)C3)no2)c1 | -9.42 |
| Cc1csc(N2CCCN(C(=O)c3c(C)oc(C)c3C)CC2)n1 | 3.75 |
| Cc1nc(C2CCCN2Cc2ncc(C(C)C)o2)no1 (stereo not given) | 4.31 |
| CC1CCN(S(=O)(=O)NCc2ccccc2Cn2cncn2)CC1 | -2.72 |
| Cc1cnn(CCC(=O)N2CCCC(c3nc(C)no3)C2)c1 (stereo not given) | -1.59 |
| Cc1cnn(CC2CCCN2Cc2nc3ccccc3nc2C)c1 (stereo not given) | -1.35 |
| O=C([C@@H]1CCO[C@@H]2CCN(Cc3ccsc3)C[C@@H]21)N1CCCC1 | -81.4 |
| Cc1cccc(CN2C(=O)C[C@H]3[C@@H]2CCN3Cc2ccccn2)n1 | 6.97 |
| CCN1CCC2(CCN(Cc3ccc(OC)cc3)CC2)C1=O | -0.0368 |
| Cn1nccc1-c1nnn2c1COC(CNCc1nccs1)C2 (stereo not given) | -1.07 |
| O=C(NC1CC1)[C@H]1C[C@H]2OCC[C@H]2N(Cc2ccc3ccccc3n2)C1 | -62.6 |
| CN(C)[C@@H]1CCN(C(=O)c2ccsc2)[C@H]1Cc1cccnc1 | -66.7 |
| CN(C[C@@H]1CCC[C@@H]2CN(c3ncccn3)C[C@@H]21)C1CC1 | 5.18 |
| CC(=O)N1CC(=O)N(c2ccccc2)CC12CCN(Cc1ccoc1)C2 (stereo not given) | -1.51 |
| CC(C)NCC1(COc2ccccc2)C[C@@H](O)[C@@H](O)C1 (stereo not given in full) | 0.67 |
| CC(=O)N1C[C@H]2CC[C@@H](C1)N(S(=O)(=O)c1ccc(C#N)cc1Cl)C2 | 1.33 |
